Measured values published in paper PMC5930004 (European journal of medicinal chemistry, 2018).
“Also recorded” adds a separate entry of the source.

Assays:
TOP2 = experiment: TOP2-mediated relaxation assay; type: biochemical; conditions: 25 μM concentration
TOP1 [1] = target: T1, TOP1 (Homo sapiens, UniProt P11387); experiment: TOP1-mediated relaxation assay; type: biochemical; conditions: 25 μM concentration
T1 sequence (P11387 1-765): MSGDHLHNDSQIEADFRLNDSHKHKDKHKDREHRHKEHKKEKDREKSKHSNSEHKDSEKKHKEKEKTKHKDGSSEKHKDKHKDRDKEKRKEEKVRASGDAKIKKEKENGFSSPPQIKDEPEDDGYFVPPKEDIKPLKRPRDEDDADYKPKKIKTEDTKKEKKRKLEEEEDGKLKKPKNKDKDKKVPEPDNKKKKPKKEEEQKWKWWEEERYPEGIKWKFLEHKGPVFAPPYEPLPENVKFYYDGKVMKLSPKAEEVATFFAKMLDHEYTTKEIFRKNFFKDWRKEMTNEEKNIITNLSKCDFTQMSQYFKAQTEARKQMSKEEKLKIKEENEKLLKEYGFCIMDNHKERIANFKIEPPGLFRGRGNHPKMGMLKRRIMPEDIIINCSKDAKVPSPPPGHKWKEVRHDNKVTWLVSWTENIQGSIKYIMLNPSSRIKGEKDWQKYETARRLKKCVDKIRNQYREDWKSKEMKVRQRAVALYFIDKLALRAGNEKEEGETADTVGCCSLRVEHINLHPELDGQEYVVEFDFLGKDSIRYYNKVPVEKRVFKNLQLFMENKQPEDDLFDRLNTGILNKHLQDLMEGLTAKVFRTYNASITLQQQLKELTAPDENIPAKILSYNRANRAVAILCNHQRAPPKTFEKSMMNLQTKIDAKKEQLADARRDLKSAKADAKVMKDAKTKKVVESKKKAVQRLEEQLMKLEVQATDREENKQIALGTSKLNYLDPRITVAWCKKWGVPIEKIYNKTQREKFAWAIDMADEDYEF

recombinant TDP1 = recombinant TDP1 (Homo sapiens, UniProt Q9NUW8); experiment: Recombinant TDP1 assay; type: biochemical; conditions: highest concentration tested 111 μM
recombinant TDP1, sequence (Q9NUW8 whole entry, species assumed): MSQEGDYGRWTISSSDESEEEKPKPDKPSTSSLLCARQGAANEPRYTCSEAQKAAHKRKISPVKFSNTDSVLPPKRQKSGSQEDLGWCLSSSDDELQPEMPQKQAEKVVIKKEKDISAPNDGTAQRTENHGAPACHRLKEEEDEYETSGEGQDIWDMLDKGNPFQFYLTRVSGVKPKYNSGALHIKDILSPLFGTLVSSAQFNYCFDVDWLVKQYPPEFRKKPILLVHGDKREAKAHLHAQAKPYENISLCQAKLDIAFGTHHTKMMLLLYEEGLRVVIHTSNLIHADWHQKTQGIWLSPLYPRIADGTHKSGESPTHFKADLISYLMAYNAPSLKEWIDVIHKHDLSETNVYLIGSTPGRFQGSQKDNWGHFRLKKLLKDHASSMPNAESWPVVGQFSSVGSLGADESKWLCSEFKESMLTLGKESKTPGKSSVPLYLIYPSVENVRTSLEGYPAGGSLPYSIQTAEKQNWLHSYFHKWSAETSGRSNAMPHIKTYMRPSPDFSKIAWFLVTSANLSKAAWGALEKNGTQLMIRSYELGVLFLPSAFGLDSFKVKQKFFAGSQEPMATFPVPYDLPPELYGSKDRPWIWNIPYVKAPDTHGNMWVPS
Summary of the method: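 Test compound was run as six or eight three-fold dilutions from 111 μM down to 0.46 μM or 0.051 μM against recombinant TDP1. Reactions were stopped with 1 volume of gel loading buffer (99.5% formamide, 5 mM EDTA, xylene cyanol, bromophenol blue) and resolved by 16% denaturing PAGE. Dried gels were phosphorimaged and quantified by densitometry.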

recombinant human TDP2 = target: T2, recombinant human TDP2 (Homo sapiens, UniProt O95551); experiment: Recombinant TDP2 assay; type: biochemical; conditions: inactive, i.e. IC50 >111 μM
T2 sequence (O95551 1-362): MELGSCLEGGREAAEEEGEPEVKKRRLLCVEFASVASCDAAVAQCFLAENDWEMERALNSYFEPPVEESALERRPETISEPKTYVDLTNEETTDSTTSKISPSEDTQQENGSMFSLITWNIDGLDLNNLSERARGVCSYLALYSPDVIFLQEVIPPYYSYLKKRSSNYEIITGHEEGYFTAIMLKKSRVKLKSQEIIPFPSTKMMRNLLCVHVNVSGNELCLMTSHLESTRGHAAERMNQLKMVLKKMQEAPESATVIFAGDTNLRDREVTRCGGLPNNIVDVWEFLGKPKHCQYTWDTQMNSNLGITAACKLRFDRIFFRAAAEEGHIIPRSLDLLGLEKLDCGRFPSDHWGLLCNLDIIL

TOP1 [2] = target: T1, TOP1; experiment: TOP1-mediated DNA cleavage assay; type: biochemical; conditions: up to 100 μM
[3] = target: TOP2-DNA covalent cleavage complexes (TOP2cc) in CCRF-CEM cells (Homo sapiens, UniProt P11388); experiment: In vivo complex of enzyme; type: cell-based; conditions: 2 h treatment, up to 50 μM
TOP2-DNA covalent cleavage complexes (TOP2cc) in CCRF-CEM cells, sequence (P11388 whole entry, one chain of several): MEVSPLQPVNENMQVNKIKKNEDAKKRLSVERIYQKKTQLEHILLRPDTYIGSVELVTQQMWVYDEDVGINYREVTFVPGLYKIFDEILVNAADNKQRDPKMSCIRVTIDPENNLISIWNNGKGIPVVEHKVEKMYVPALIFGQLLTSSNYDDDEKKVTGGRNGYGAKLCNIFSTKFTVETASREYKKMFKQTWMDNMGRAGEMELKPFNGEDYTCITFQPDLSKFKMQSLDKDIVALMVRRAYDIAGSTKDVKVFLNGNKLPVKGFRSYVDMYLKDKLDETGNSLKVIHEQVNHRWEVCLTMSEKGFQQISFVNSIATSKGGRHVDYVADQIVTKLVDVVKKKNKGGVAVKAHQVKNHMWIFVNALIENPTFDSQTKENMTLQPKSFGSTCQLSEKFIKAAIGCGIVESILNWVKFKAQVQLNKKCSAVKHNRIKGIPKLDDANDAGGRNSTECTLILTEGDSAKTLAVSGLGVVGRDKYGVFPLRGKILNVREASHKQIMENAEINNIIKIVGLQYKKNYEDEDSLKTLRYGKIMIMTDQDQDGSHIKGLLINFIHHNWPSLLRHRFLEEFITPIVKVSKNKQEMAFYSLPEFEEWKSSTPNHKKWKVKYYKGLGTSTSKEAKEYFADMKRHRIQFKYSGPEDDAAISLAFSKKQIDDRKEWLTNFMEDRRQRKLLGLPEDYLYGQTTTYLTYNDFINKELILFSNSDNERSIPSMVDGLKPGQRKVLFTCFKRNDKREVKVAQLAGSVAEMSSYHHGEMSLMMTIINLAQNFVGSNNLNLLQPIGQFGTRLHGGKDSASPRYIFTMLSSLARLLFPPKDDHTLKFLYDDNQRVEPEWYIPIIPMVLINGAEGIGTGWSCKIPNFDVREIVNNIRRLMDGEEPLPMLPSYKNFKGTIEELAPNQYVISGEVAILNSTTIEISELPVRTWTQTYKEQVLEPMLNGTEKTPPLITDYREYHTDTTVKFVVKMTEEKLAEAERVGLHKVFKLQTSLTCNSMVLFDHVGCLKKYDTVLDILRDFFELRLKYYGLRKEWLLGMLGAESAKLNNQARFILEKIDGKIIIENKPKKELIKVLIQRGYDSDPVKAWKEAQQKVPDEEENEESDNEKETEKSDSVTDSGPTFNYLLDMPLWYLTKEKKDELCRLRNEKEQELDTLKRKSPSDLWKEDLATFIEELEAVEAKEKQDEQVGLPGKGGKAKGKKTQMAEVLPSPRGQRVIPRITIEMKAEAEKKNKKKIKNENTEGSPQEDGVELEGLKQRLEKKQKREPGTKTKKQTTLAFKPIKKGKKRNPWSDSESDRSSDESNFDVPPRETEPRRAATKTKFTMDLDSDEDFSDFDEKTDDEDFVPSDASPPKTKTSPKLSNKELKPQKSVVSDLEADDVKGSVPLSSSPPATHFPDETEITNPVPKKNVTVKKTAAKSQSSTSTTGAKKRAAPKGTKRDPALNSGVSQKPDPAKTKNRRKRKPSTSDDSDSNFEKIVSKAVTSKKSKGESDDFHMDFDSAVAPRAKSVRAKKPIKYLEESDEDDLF
Summary of the method: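 CCRF-CEM cells (60 × 10^5) exposed to test compound for 2 h, then lysed with 1% Sarkosyl. DNA was isolated, and TOP2–DNA covalent complexes were detected by Western slot blot using a mouse anti-human TOP2α antibody.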

Compound | TDP1 inhibition (in words) (recombinant TDP1) | TDP2 inhibitory activity (in words) (recombinant human TDP2) | TOP2 relaxing activity inhibition (in words) (TOP2) | TOP1 relaxing activity inhibition (in words) (TOP1 [1]) | further results
CCOC(=O)c1c(C)oc2c1C(=O)c1ncccc1C2=O [Compound 1, Ethyl 2-methyl-4,9-dioxo-4,9-dihydrofuro[2,3-g]quinoline-3-carboxylate] | did not inhibit | – | did not inhibit | did not inhibit | –
Cc1oc2c(c1C(=O)Oc1ccc3ccccc3c1)C(=O)c1ncccc1C2=O [Compound 40, 2-Naphthalenyl 2-methyl-4,9-dioxo-4,9-dihydrofuro[2,3-g]quinoline-3-carboxylate] | – | inactive | – | – | –
CCOC(=O)c1c2c(n(C)c1C)C(=O)c1ncccc1C2=O [Compound 72, ethyl 1,2-dimethyl-4,9-dioxo-4,9-dihydro-1H-pyrrolo[3,2-g]quinoline-3-carboxylate] | – | inactive | – | – | –
CCOC(=O)c1n[nH]c2c1C(=O)c1cccnc1C2=O [Compound 76, Ethyl 4,9-dioxo-4,9-dihydro-1H-pyrazolo[4,3-g]quinoline-3-carboxylate] | – | inactive | – | – | –

Second part, led by results:

TDP1 inhibition (in words) (recombinant TDP1) | TDP2 inhibitory activity (in words) (recombinant human TDP2) | Compound | TOP2 relaxing activity inhibition (in words) (TOP2) | TOP1 relaxing activity inhibition (in words) (TOP1 [1]) | further results
– | inactive | Cc1oc2c(c1C(=O)Oc1ccc(C(=O)c3ccccc3)cc1)C(=O)c1ncccc1C2=O [Compound 46, 4-Benzoylphenyl 2-methyl-4,9-dioxo-4,9-dihydrofuro[2,3-g]quinoline-3-carboxylate] | – | – | –
– | inactive | Cc1oc2c(c1C(=O)Oc1ccc3c(c1)OCO3)C(=O)c1ncccc1C2=O [Compound 49, Benzo[d][1,3]dioxol-5-yl 2-methyl-4,9-dioxo-4,9-dihydrofuro[2,3-g]quinoline-3-carboxylate] | – | – | –
– | inactive | CCOC(=O)c1c(C)[nH]c2c1C(=O)c1cccnc1C2=O [Compound 70, ethyl 2-methyl-4,9-dioxo-4,9-dihydro-1H-pyrrolo[3,2-g]quinoline-3-carboxylate] | – | – | –
no activity | – | CCOC(=O)c1noc2c1C(=O)c1ncccc1C2=O [Compound 73, Ethyl 4,9-dioxo-4,9-dihydroisoxazolo[5,4-g]quinoline-3-carboxylate] | do not have inhibitory potency; also recorded: no activity | do not have inhibitory potency; also recorded: no activity | TOP1-mediated DNA cleavage, formation of covalent TOP1-DNA complex (in words) (TOP1 [2]): do not have inhibitory potency
no activity | – | CCOC(=O)c1noc2c1C(=O)c1cccnc1C2=O [Compound 74, Ethyl 4,9-dioxo-4,9-dihydroisoxazolo[4,5-g]quinoline-3-carboxylate] | do not have inhibitory potency; also recorded: no activity | do not have inhibitory potency; also recorded: no activity | TOP1-mediated DNA cleavage, formation of covalent TOP1-DNA complex (in words) (TOP1 [2]): do not have inhibitory potency; Induction of TOP2cc formation (ICE assay, in words) [3]: unable to induce the formation of TOP2cc
– | inactive | CCOC(=O)c1n[nH]c2c1C(=O)c1ncccc1C2=O [Compound 75, Ethyl 4,9-dioxo-4,9-dihydro-1H-pyrazolo[3,4-g]quinoline-3-carboxylate] | – | – | –
